Measurements from ChEMBL document CHEMBL3352597, “Heck products of parthenolide and melampomagnolide-B as anticancer modulators that modify cell cycle progression” (Eur J Med Chem, 2014).

How the values were obtained:
Format in all cases: functional
NCI-H322M = assay: Anticancer activity against human NCI-H322M cells after 48 hrs
In short: (§1)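 NCI 60 human cancer cell line panel, multiple-dose testing at five concentrations (10^-4, 10^-5, 10^-6, 10^-7 and 10^-8 M). Dose-response curves plot cytotoxic effect against log10 of drug concentration for each cell line. GI50 is the molar concentration giving 50% growth inhibition; LC50 is the concentration killing 50% of cells.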

[1] = Anticancer activity against human OVCAR4 cells; in short: as §1
SNB-19 = assay: Anticancer activity against human SNB19 cells; in short: as §1
[2] = Anticancer activity against human HCC2998 cells; in short: as §1
NCI-H23 = assay: Anticancer activity against human NCI-H23 cells; in short: as §1
[3] = Anticancer activity against human SF295 cells; in short: as §1
[4] = read-out: LC50 (the source's name)

C/C1=C\CC[C@@]2(C)O[C@@H]2[C@H]2OC(=O)/C(=C/c3ccsc3)[C@@H]2CC1
GI50 (NCI-H322M): 44.7 µM
CC50 (NCI-H322M; [4]): > 100 µM
GI50 ([1]; OVCAR-4): 24.3 µM
CC50 ([1]; OVCAR-4, read-out: LC50 (the source's name)): > 100 µM
GI50 (SNB-19): 47.6 µM
CC50 (SNB-19; [4]): > 100 µM
GI50 ([2]; HCC 2998): 33.8 µM
CC50 ([2]; HCC 2998, read-out: LC50 (the source's name)): > 100 µM
GI50 (NCI-H23): 23 µM
CC50 (NCI-H23; [4]): > 100 µM
GI50 ([3]; SF-295): 28.5 µM
CC50 ([3]; SF-295, read-out: LC50 (the source's name)): > 100 µM
